Data set [1] deals with Plasmodium falciparum. In words: Antiplasmodial activity against chloroquine-sensitive Plasmodium falciparum D10. It counts as functional, organism-based. The method in brief:
(§1)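 P. falciparum (D10 and W2) grown in human A+ red cells, RPMI 1640 with 10% heat-inactivated A+ plasma, 37 °C, 1% O2/5% CO2/94% N2. Asynchronous cultures, 1-1.5% parasitemia, 1% hematocrit, exposed to serial dilutions (DMSO <1% final) for 72 h. IC50 is the mean of ≥3 experiments in duplicate.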

For data set [2], the system named is Plasmodium falciparum. In words: Antiplasmodial activity against chloroquine-resistant Plasmodium falciparum W2. The data set is classed as functional, organism-based. The method in brief:
as §1

A further data set deals with Plasmepsin II (Plasmodium falciparum, UniProt P46925). The experiment in a line: Inhibition of Plasmodium falciparum recombinant PLM2. The method in brief:
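Recombinant pro-PLM II (E. coli BL21(DE3) pLysS, refolded from inclusion bodies) activated in 100 mM sodium acetate pH 4.7, 37 °C, 90 min. Cleavage of Lys-Glu-Phe-Val-Phe-NPhe-Ala-Leu-Lys followed at 300 nm. Inhibitors at 1-100 nM, 1% DMSO final. Ki from IC50 via Cheng-Prusoff using Michaelis-Menten Km. Mean ± SD, at least two experiments in triplicate.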

For a further data set, the target named is Plasmepsin I (Plasmodium falciparum, UniProt P39898). In words: Inhibition of Plasmodium falciparum recombinant PLM1. The method in brief:
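Recombinant proPfPLM I from E. coli BL21 Star (DE3) pLysS inclusion bodies, refolded and purified by anion exchange and size exclusion. Initial rates of cleavage of chromogenic Lys-Pro-Ile-Leu-Phe-Nph-Arg-Leu read spectrophotometrically. Ki from fits: Morrison competitive tight-binding equation, or for weaker binders at least six substrate and two or more inhibitor levels, competitive model.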

Data set [3] concerns the target Cathepsin D (Homo sapiens) (UniProt P07339). In words: Inhibition of human cathepsin D at 5 uM.
A short description of data set [4]: Cytotoxicity against human skin fibroblast at 100 uM by MTT assay. It counts as cell-based. The method in brief:
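Primary human skin-biopsy fibroblasts, 8 × 10⁴ per well, grown in DMEM with 10% fetal calf serum, 1% penicillin/streptomycin and 1% L-glutamine. Proliferation followed by MTT test with or without compounds up to 100 µM.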
(Formazan colour is commonly taken as a measure of viable cells.)

The target in data set [5] is Plasmepsin II (Plasmodium falciparum) (UniProt P46925). The experiment in a line: Inhibition of Plasmodium falciparum PLM2-induced human hemoglobin cleavage by SDS-PAGE. The method in brief: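 Hemoglobin (10 µg) digested by preactivated recombinant PLM II (200 ng) in 100 mM sodium acetate, pH 4.7, 37 °C, with vehicle or inhibitor for 0, 10, 30 and 60 min. Stopped with SDS loading dye, boiled 5 min, resolved on 18% polyacrylamide gel.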

In data set [6] the target is Cathepsin D (Homo sapiens) (UniProt P07339). In words: Inhibition of human cathepsin D at 2 uM.
Data set [7] shares this target. In words: Inhibition of human cathepsin D at 100 uM.

The source made the active and inactive calls. No cut-off for these calls is given here.

Chain of Plasmepsin II (P46925 whole entry): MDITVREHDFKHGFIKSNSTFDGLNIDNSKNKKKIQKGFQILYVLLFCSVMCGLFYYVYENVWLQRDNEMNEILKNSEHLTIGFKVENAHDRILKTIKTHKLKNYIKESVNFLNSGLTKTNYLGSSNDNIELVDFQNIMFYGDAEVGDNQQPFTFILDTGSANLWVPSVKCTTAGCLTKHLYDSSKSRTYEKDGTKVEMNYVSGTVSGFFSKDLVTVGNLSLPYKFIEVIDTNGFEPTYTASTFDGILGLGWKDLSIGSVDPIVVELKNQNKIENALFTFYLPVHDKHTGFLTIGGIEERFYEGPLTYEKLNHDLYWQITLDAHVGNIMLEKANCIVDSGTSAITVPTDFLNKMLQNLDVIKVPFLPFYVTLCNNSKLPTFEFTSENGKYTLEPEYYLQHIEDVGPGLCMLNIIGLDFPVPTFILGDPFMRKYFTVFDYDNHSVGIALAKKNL
Chain of Plasmepsin I (P39898 whole entry): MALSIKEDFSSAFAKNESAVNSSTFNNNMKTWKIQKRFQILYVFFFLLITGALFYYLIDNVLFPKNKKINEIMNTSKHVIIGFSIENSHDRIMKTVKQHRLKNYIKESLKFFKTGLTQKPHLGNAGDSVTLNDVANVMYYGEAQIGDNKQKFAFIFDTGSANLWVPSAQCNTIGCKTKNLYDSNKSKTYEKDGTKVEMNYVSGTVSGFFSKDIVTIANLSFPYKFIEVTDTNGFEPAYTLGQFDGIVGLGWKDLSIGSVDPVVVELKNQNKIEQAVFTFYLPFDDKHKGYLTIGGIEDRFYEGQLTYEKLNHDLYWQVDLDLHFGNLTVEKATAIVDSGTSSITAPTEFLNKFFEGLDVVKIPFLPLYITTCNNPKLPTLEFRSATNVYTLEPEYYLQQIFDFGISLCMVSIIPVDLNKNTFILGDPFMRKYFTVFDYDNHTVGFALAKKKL
Chain of Plasmepsin II (Plasmodium falciparum) (P46925 125-453 limits assumed): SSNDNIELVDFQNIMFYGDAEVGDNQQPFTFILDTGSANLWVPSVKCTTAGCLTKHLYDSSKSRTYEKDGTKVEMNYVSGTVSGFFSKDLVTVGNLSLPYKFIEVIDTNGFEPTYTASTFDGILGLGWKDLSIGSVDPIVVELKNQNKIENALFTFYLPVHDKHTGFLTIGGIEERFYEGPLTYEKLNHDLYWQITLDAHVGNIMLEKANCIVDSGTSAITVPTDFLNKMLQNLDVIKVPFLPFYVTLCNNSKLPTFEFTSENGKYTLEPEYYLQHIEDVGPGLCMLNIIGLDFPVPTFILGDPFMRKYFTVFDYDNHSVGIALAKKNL
Chain of Cathepsin D (Homo sapiens) (P07339 65-162 limits assumed): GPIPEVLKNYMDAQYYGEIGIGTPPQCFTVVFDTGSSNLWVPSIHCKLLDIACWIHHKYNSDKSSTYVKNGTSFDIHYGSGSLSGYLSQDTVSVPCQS
Chain of Cathepsin D (Homo sapiens) (P07339 169-412 limits assumed): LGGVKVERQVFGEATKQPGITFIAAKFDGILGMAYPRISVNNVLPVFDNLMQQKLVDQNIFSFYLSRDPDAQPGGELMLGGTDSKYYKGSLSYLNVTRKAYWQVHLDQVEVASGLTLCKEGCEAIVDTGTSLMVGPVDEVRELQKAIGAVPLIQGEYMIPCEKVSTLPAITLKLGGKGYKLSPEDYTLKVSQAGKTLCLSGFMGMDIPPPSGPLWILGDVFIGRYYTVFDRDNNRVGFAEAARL

Regarding `CCCCNC(=O)C[C@H](O)[C@H](CC(C)C)NC(=O)[C@@H](NC(=O)c1ccc(Oc2ccc(C(=O)NCCCC(C)Nc3cc(OC)cc4cccnc34)cc2)cc1)[C@@H](C)CC` (some centres not stated), the IC50 (usually the concentration at which inhibition is half-maximal) turned out to be 2200 nM with Plasmodium falciparum [1] and 2000 nM in the data set on Plasmodium falciparum [2]. Further, the Ki (as a rule, the equilibrium dissociation constant of an inhibitor or competing ligand from its target) on Plasmepsin II came out at 11.2 nM; on Plasmepsin I, 81 nM.

For `CCCCNC(=O)C[C@H](O)[C@H](CC(C)C)NC(=O)[C@@H](NC(=O)c1ccc(Oc2ccc(C(=O)N[C@@H](CC(C)C)C(=O)N[C@@H](C)C(=O)NCCCC(C)Nc3cc(OC)cc4cccnc34)cc2)cc1)[C@@H](C)CC` (some centres not stated), the IC50 was found to be 200 nM with Plasmodium falciparum [1] and 300 nM in the data set with Plasmodium falciparum [2]. The inhibition (usually the relative decrease from the control value, in per cent) in data set [3] is 50%. Further, the results for the Ki on Plasmepsin II and at Plasmepsin I were 26.3 nM and 74 nM, respectively. Moreover, the Activity in data set [4] amounted to 15%. In addition, the outcome in data set [5] was Active.

In the case of `CCCCNC(=O)C[C@H](O)[C@H](CC(C)C)NC(=O)[C@@H](NC(=O)c1ccc(Oc2ccc(C(=O)N[C@@H](CC(C)C)C(=O)N[C@@H](CC(C)C)C(=O)NCCCC(C)Nc3cc(OC)cc4cccnc34)cc2)cc1)C(C)CC` (some centres not stated), the IC50 with Plasmodium falciparum [1] is 3600 nM; in the data set with Plasmodium falciparum [2], 1700 nM. In addition, the Ki is 103 nM at Plasmepsin II and 58 nM on Plasmepsin I.

Turning to `CCCCNC(=O)C[C@H](O)[C@H](CC(C)C)NC(=O)[C@@H](NC(=O)c1ccc(Oc2ccc(C(=O)N[C@@H](CC(C)C)C(=O)N[C@@H](CCCCNC(=O)OC(C)(C)C)C(=O)NCCCC(C)Nc3cc(OC)cc4cccnc34)cc2)cc1)C(C)CC` (some centres not stated), the results for the 50% inhibitory concentration (IC50) with Plasmodium falciparum [1] and in the data set with Plasmodium falciparum [2] were 4050 nM and 3500 nM, respectively. In addition, the Ki at Plasmepsin II is 403 nM; on Plasmepsin I, 230 nM.

Compound `CCCCNC(=O)C[C@H](O)[C@H](CC(C)C)NC(=O)[C@@H](NC(=O)c1ccc(Oc2ccc(C(=O)N[C@@H](CC(C)C)C(=O)NCCCC(C)Nc3cc(OC)cc4cccnc34)cc2)cc1)[C@@H](C)CC` (some centres not stated) had an inhibition in data set [6] of 30%. For the same compound, the IC50 came to 700 nM in the data set on Plasmodium falciparum [1] and 500 nM in the data set on Plasmodium falciparum [2]. Further, the Ki at Plasmepsin II was found to be 12.1 nM; on Plasmepsin I, 765 nM. In data set [5], the result was Active.

Regarding `CCCCNC(=O)C[C@H](O)[C@H](CC(C)C)NC(=O)[C@@H](NC(=O)c1ccc(Oc2ccc(C(=O)N[C@@H](C)C(=O)N[C@@H](CCCCN)C(=O)NCCCC(C)Nc3cc(OC)cc4cccnc34)cc2)cc1)[C@@H](C)CC` (some centres not stated), the IC50 was 800 nM in the data set on Plasmodium falciparum [1] and 1400 nM with Plasmodium falciparum [2]. For the same compound, the Ki worked out at 10.6 nM at Plasmepsin II and 33 nM on Plasmepsin I.

Regarding `CCCCNC(=O)C[C@H](O)[C@H](CC(C)C)NC(=O)[C@@H](NC(=O)c1ccc(Oc2ccc(C(=O)N[C@@H](C)C(=O)N[C@@H](C)C(=O)NCCCC(C)Nc3cc(OC)cc4cccnc34)cc2)cc1)[C@@H](C)CC` (some centres not stated), the IC50 with Plasmodium falciparum [1] was 1300 nM; in the data set with Plasmodium falciparum [2], 1200 nM. In addition, the results for the Ki at Plasmepsin II and at Plasmepsin I were 3.9 nM and 1 nM, respectively.

As for `CCCCNC(=O)C[C@H](O)[C@H](CC(C)C)NC(=O)[C@@H](NC(=O)c1ccc(Oc2ccc(C(=O)N[C@@H](CC(C)C)C(=O)N[C@@H](CCCCNC(=O)OC(C)(C)C)C(=O)OCCC)cc2)cc1)C(C)CC` (some centres not stated), the IC50 with Plasmodium falciparum [1] and in the data set with Plasmodium falciparum [2] was 100 nM each time. Besides, the Ki turned out to be 11 nM at Plasmepsin II and 17 nM on Plasmepsin I. The same compound gave an inhibition in data set [7] of 37%. In addition, in [5], the result was Active.

In the case of `CCCCNC(=O)C[C@H](O)[C@H](CC(C)C)NC(=O)[C@@H](NC(=O)c1ccc(Oc2ccc(C(=O)N[C@@H](CC(C)C)C(=O)N[C@@H](CCCCN)C(=O)OCCC)cc2)cc1)C(C)CC` (some centres not stated), the IC50 was 4500 nM in the data set on Plasmodium falciparum [1] and 3800 nM in the data set on Plasmodium falciparum [2]. The Ki on Plasmepsin II amounted to 9.9 nM; at Plasmepsin I it was 11 nM.

As to `CCCCNC(=O)C[C@H](O)[C@H](CC(C)C)NC(=O)[C@@H](NC(=O)COc1ccc2ccccc2c1)[C@@H](C)CC`, the IC50 in the data set on Plasmodium falciparum [1] came out at 22700 nM; in the data set on Plasmodium falciparum [2] it was 15400 nM. Also, the figures for the Ki at Plasmepsin II and on Plasmepsin I were 58.9 nM and 727 nM, respectively.

For the origin of these results see ChEMBL document CHEMBL1137305, “High antiplasmodial activity of novel plasmepsins I and II inhibitors” (J Med Chem, 2006).
